Source: ChEMBL document CHEMBL1142436, “Design and synthesis of 4-substituted indolo[3,2-e][1,2,3]triazolo[1,5-a]pyrimidine derivatives with antitumor activity” (2008)

Tests used:
Type in all cases: functional
DU-145 = assay: Growth inhibition of human DU145 cells after 48 hrs; details: DU-145, 48 h
Outline: (§1)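 NCI ~60-line screen. Cells were grown in RPMI 1640 with 5% FBS and 2 mM L-glutamine and plated at 5000–40000 cells/well. After a 24 h preincubation, five drug concentrations from DMSO stocks were added for 48 h at 37 °C. Cells were TCA-fixed, stained with SRB and read at 515 nm. GI50 was taken from time-zero and control absorbances and reported as pGI50.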

RPMI-8226 = assay: Growth inhibition of human RPMI8226 cells after 48 hrs; details: RPMI-8226, 48 h; outline: as §1
RXF 393 = assay: Growth inhibition of human RXF393 cells after 48 hrs; details: RXF 393, 48 h; outline: as §1
MOLT-4 = assay: Growth inhibition of human MOLT4 cells after 48 hrs; details: MOLT-4, 48 h; outline: as §1
CCRF-CEM = assay: Growth inhibition of human CCRF-CEM cells after 48 hrs; outline: as §1
SNB-75 = assay: Growth inhibition of human SNB75 cells after 48 hrs; details: SNB-75, 48 h
Outline: (§2)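 NCI 60-line screen: cells in RPMI 1640 with 5% FBS and 2 mM L-glutamine, plated at 5000–40000 cells/well, grown 24 h (37 °C, 5% CO₂), then exposed to five 10-fold or ½-log dilutions (DMSO stock) for 48 h. Fixed with TCA (final 10% for adherent cells, 16% for suspension cells), then SRB stained with absorbance at 515 nm. GI50 from percentage growth relative to time-zero and control wells.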

MCF7 = assay: Growth inhibition of human MCF7 cells after 48 hrs; details: MCF7, 48 h; outline: as §1
[1] = Growth inhibition of human HS578T cells after 48 hrs; details: Hs-578T; outline: as §1
HCC 2998 = assay: Growth inhibition of human HCC2998 cells after 48 hrs; details: HCC 2998, 48 h; outline: as §1
SF-539 = assay: Growth inhibition of human SF539 cells after 48 hrs; details: SF-539, 48 h; outline: as §1
OVCAR-3 = assay: Growth inhibition of human OVCAR-3 cells after 48 hrs; details: OVCAR-3, 48 h; outline: as §1
SNB-19 = assay: Growth inhibition of human SNB19 cells after 48 hrs; details: SNB-19, 48 h; outline: as §2
HCT-116 = assay: Growth inhibition of human HCT116 cells after 48 hrs; details: HCT-116, 48 h; outline: as §1
A498 = assay: Growth inhibition of human A498 cells after 48 hrs; details: A498, 48 h; outline: as §1
SW-620 = assay: Growth inhibition of human SW620 cells after 48 hrs; details: SW-620, 48 h; outline: as §2
SK-MEL-28 = assay: Growth inhibition of human SK-MEL28 cells after 48 hrs; details: SK-MEL-28, 48 h; outline: as §1
HOP-62 = assay: Growth inhibition of human HOP62 cells after 48 hrs; details: HOP-62, 48 h; outline: as §1
IGROV-1 = assay: Growth inhibition of human IGROV1 cells after 48 hrs; details: IGROV-1, 48 h; outline: as §1
U-251 = assay: Growth inhibition of human U251 cells after 48 hrs; details: U-251, 48 h; outline: as §2
KM12 = assay: Growth inhibition of human KM12 cells after 48 hrs; details: KM12, 48 h; outline: as §1
EKVX = assay: Growth inhibition of human EKVX cells after 48 hrs; outline: as §1
M14 = assay: Growth inhibition of human M14 cells after 48 hrs; details: M14, 48 h; outline: as §1
SF-268 = assay: Growth inhibition of human SF268 cells after 48 hrs; details: SF-268, 48 h; outline: as §1
OVCAR-8 = assay: Growth inhibition of human OVCAR8 cells after 48 hrs; details: OVCAR-8, 48 h; outline: as §1
Malme-3M = assay: Growth inhibition of human MALME3M cells after 48 hrs; outline: as §1
OVCAR-4 = assay: Growth inhibition of human OVCAR4 cells after 48 hrs; details: OVCAR-4, 48 h; outline: as §1
COLO 205 = assay: Growth inhibition of human COLO205 cells after 48 hrs; details: COLO 205, 48 h; outline: as §1
NCI-H322M = assay: Growth inhibition of human NCI-H322M cells after 48 hrs; outline: as §1
NCI-H522 = assay: Growth inhibition of human NCI-H522 cells after 48 hrs; details: NCI-H522, 48 h; outline: as §1
NCI-H23 = assay: Growth inhibition of human NCI-H23 cells after 48 hrs; details: Homo sapiens, NCI-H23, 48 h; outline: as §1
NCI-H460 = assay: Growth inhibition of human NCI-H460 cells after 48 hrs; details: NCI-H460, 48 h; outline: as §1
ACHN = assay: Growth inhibition of human ACHN cells after 48 hrs; outline: as §1
T47D = assay: Growth inhibition of human T47D cells after 48 hrs; outline: as §2
[2] = read-out: Log LC50 (the source's name) (converted)

CCOC(=O)CNC(=O)CCCn1c(=O)c2c3ccccc3n(C)c2n2nnc(-c3ccccc3)c12
GI50 (DU-145): 32.4 µM | LC50 (DU-145): > 50.1 µM | TGI (DU-145; read-out: pTGI (converted)): > 50.1 µM | GI50 (RPMI-8226): 10.7 µM | LC50 (RPMI-8226): > 50.1 µM | TGI (RPMI-8226; read-out: pTGI (converted)): 33.9 µM | GI50 (RXF 393): 1.32 µM | LC50 (RXF 393): 22.4 µM | TGI (RXF 393; read-out: pTGI (converted)): 4.37 µM | GI50 (MOLT-4): > 50.1 µM | LC50 (MOLT-4): > 50.1 µM | TGI (MOLT-4; read-out: pTGI (converted)): > 50.1 µM | GI50 (CCRF-CEM): 26.3 µM | LC50 (CCRF-CEM): > 50.1 µM | TGI (CCRF-CEM; read-out: pTGI (converted)): > 50.1 µM | GI50 (SNB-75): 1.12 µM | LC50 (SNB-75): 17 µM | GI50 (MCF7): 31.6 µM | LC50 (MCF7): > 50.1 µM | TGI (MCF7; read-out: pTGI (converted)): > 50.1 µM | GI50 [1]: 4.47 µM | LC50 (50% lethal concentration) [1]: > 50.1 µM | TGI ([1]; read-out: pTGI (converted)): > 50.1 µM | GI50 (HCC 2998): > 50.1 µM | LC50 (HCC 2998): > 50.1 µM | TGI (HCC 2998; read-out: pTGI (converted)): > 50.1 µM | GI50 (SF-539): 4.27 µM | LC50 (concentration killing 50% of cells) (SF-539): 28.8 µM | TGI (SF-539; read-out: pTGI (converted)): 11.7 µM | GI50 (OVCAR-3): 12.6 µM | LC50 (OVCAR-3): > 50.1 µM | TGI (OVCAR-3; read-out: pTGI (converted)): 49 µM | LC50 (SNB-19): 17 µM | GI50 (HCT-116): 9.12 µM | LC50 (HCT-116): > 50.1 µM | TGI (HCT-116; read-out: pTGI (converted)): 27.5 µM | GI50 (A498): 7.59 µM | CC50 (A498; [2]): > 50.1 µM | TGI (A498; read-out: pTGI (converted)): 24.5 µM | GI50 (SW-620): > 50.1 µM | LC50 (lethal concentration, 50% cell kill) (SW-620): > 50.1 µM | TGI (SW-620; read-out: pTGI (converted)): > 50.1 µM | GI50 (SK-MEL-28): > 50.1 µM | LC50 (SK-MEL-28): > 50.1 µM | TGI (SK-MEL-28; read-out: pTGI (converted)): > 50.1 µM | GI50 (HOP-62): 5.89 µM | LC50 (HOP-62): > 50.1 µM | TGI (HOP-62; read-out: pTGI (converted)): 17.8 µM | GI50 (IGROV-1): 8.91 µM | LC50 (IGROV-1): > 50.1 µM | TGI (IGROV-1; read-out: pTGI (converted)): 30.2 µM | GI50 (U-251): 4.17 µM | LC50 (U-251): 46.8 µM | TGI (U-251; read-out: pTGI (converted)): 14.5 µM | GI50 (KM12): > 50.1 µM | LC50 (KM12): > 50.1 µM | TGI (KM12; read-out: pTGI (converted)): > 50.1 µM | GI50 (EKVX): > 50.1 µM | LC50 (EKVX): > 50.1 µM | TGI (EKVX; read-out: pTGI (converted)): 20.4 µM | GI50 (M14): 18.6 µM | LC50 (M14): > 50.1 µM | TGI (M14; read-out: pTGI (converted)): > 50.1 µM | GI50 (SF-268): 14.1 µM | CC50 (SF-268; [2]): > 50.1 µM | TGI (SF-268; read-out: pTGI (converted)): > 50.1 µM | GI50 (OVCAR-8): 25.1 µM | LC50 (OVCAR-8): > 50.1 µM | TGI (OVCAR-8; read-out: pTGI (converted)): > 50.1 µM | GI50 (Malme-3M): > 50.1 µM | LC50 (Malme-3M): > 50.1 µM | TGI (Malme-3M; read-out: pTGI (converted)): > 50.1 µM | GI50 (OVCAR-4): > 50.1 µM | LC50 (OVCAR-4): > 50.1 µM | TGI (OVCAR-4; read-out: pTGI (converted)): > 50.1 µM | GI50 (COLO 205): > 50.1 µM | LC50 (COLO 205): > 50.1 µM | TGI (COLO 205; read-out: pTGI (converted)): > 50.1 µM | GI50 (NCI-H322M): > 50.1 µM | LC50 (NCI-H322M): > 50.1 µM | TGI (NCI-H322M; read-out: pTGI (converted)): > 50.1 µM | GI50 (NCI-H522): 6.46 µM | LC50 (NCI-H522): > 50.1 µM | TGI (NCI-H522; read-out: pTGI (converted)): 20 µM | GI50 (NCI-H23): 11.7 µM | CC50 (NCI-H23; [2]): > 50.1 µM | TGI (NCI-H23; read-out: pTGI (converted)): > 50.1 µM | GI50 (NCI-H460): > 50.1 µM | LC50 (NCI-H460): > 50.1 µM | TGI (NCI-H460; read-out: pTGI (converted)): > 50.1 µM | GI50 (ACHN): 9.33 µM | LC50 (ACHN): > 50.1 µM | TGI (ACHN; read-out: pTGI (converted)): 33.9 µM | GI50 (T47D): 43.7 µM | CC50 (T47D; [2]): > 50.1 µM | TGI (T47D; read-out: pTGI (converted)): > 50.1 µM
